The values that follow come from ChEMBL document CHEMBL5712920, “The histone methyltransferase inhibitor A-366 enhances hemoglobin expression in erythroleukemia cells upon co-exposure with chemical inducers in culture” (J Biol Res (Thessalon), 2021).

Activity calls are given as the source filed them. The rule behind the calls is not given here.

Data set [1] deals with FLC clone 745. Kind of data set: Induction of cell cycle arrest in mouse FLC clone 745 cells assessed as accumulation cells at G1/G0 phase at 10^-6 M after 48 hrs by PI staining based flow cytometric analysis (reference value: 25.43%). The conditions noted are these: dose 1 10^-6M, at 1 µM. It is filed as functional. The method, boiled down:
(§1)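 MEL cells plated at 5 × 10^5 per well and synchronized by serum deprivation for 24 h. Cells then incubated with compound at 10−6 M, alone or with HMBA 5 × 10−3 M, for 24, 48 and 72 h. Fixed in 70% ethanol overnight at 4 °C, stained with propidium iodide, and DNA content measured by flow cytometry to assign subG1, G1, S, G2/M and >4N fractions.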
Background: A flow cytometer gives signals particle by particle.

The test system of data set [2] is FLC clone 745. As to the kind of experiment: Inhibition of G9a/GLP in HMBA-stiumulated mouse FLC clone 745 cells assessed as increase in HBB mRNA expression at 10^-6 M after 48 hrs by qPCR analsysis. The conditions noted are these: dose 1.0 10^-6M. The class given is cell-based. The method, boiled down:
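MEL cells treated for 48 h with HMBA 5 × 10−3 M plus compound at 10−6 M. Total RNA reverse-transcribed, and β-globin transcripts measured by qPCR. Data normalized to β-actin using the 2−ΔΔCt method; Student's t-test.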
On the technique in general: Quantitative PCR measures a nucleic acid by following its amplification.

Data set [3] concerns FLC clone 745. Kind of data set: Induction of cell cycle arrest in mouse FLC clone 745 cells assessed as accumulation cells at S phase at 10^-6 M after 24 hrs by PI staining based flow cytometric analysis (reference value: 28.46%). The class given is functional. The conditions noted are these: dose 1 10^-6M, at 1 µM. The method, boiled down:
as §1

For data set [4], the system named is FLC clone 745. Kind of data set: Induction of cell cycle arrest in mouse FLC clone 745 cells assessed as accumulation cells at > 4N phase at 10^-6 M after 24 hrs by PI staining based flow cytometric analysis (reference value: 13.47%). It is filed as functional. The conditions noted are these: dose 1 10^-6M, at 1 µM. The essentials: as §1
In data set [5] the test system is FLC clone 745. Kind of data set: Induction of cell cycle arrest in mouse FLC clone 745 cells assessed as accumulation cells at S phase at 10^-6 M after 48 hrs by PI staining based flow cytometric analysis (reference value: 29.53%). It is filed as functional. The conditions noted are these: dose 1 10^-6M, at 1 µM. The essentials: as §1
The test system of data set [6] is FLC clone 745. As to the kind of experiment: Induction of cell cycle arrest in mouse FLC clone 745 cells assessed as accumulation cells at subG1 phase at 10^-6 M after 48 hrs by PI staining based flow cytometric analysis (reference value: 9.79%). The class given is functional. The conditions noted are these: dose 1 10^-6M, at 1 µM. The essentials:
as §1

The test system of data set [7] is FLC clone 745. Kind of data set: Induction of cell cycle arrest in mouse FLC clone 745 cells assessed as accumulation cells at S phase at 10^-6 M after 72 hrs by PI staining based flow cytometric analysis (reference value: 24.02%). The class given is functional. The conditions noted are these: dose 1 10^-6M, at 1 µM. The method, boiled down: as §1
The subject of data set [8] is FLC clone 745. Kind of data set: Induction of cell cycle arrest in mouse FLC clone 745 cells assessed as accumulation cells at subG1 phase at 10^-6 M after 72 hrs by PI staining based flow cytometric analysis (reference value: 9.87%). It is filed as functional. The conditions noted are these: dose 1 10^-6M, at 1 µM. The method, boiled down: as §1
The test system of data set [9] is FLC clone 745. Kind of data set: Induction of cell cycle arrest in HMBA-stimulated mouse FLC clone 745 cells assessed as accumulation cells at G1/G0 phase at 10^-6 M after 24 hrs by PI staining based flow cytometric analysis (reference value: 17.28%). The class given is functional. The conditions noted are these: dose 1 10^-6M, at 1 µM. The essentials: as §1
Data set [10] concerns FLC clone 745. Kind of data set: Induction of cell cycle arrest in HMBA-stimulated mouse FLC clone 745 cells assessed as accumulation cells at G2/M phase at 10^-6 M after 24 hrs by PI staining based flow cytometric analysis (reference value: 9.52%). The class given is functional. The conditions noted are these: dose 1 10^-6M, at 1 µM. The method, boiled down: as §1
The test system of data set [11] is FLC clone 745. As to the kind of experiment: Induction of cell cycle arrest in HMBA-stimulated mouse FLC clone 745 cells assessed as accumulation cells at subG1 phase at 10^-6 M after 24 hrs by PI staining based flow cytometric analysis (reference value: 41.78%). It is filed as functional. The conditions noted are these: dose 1 10^-6M, at 1 µM. The method, boiled down: as §1

In data set [12] the test system is FLC clone 745. Kind of data set: Induction of cell cycle arrest in HMBA-stimulated mouse FLC clone 745 cells assessed as accumulation cells at G1/G0 phase at 10^-6 M after 48 hrs by PI staining based flow cytometric analysis (reference value: 15.23%). The conditions noted are these: dose 1 10^-6M, at 1 µM. It is filed as functional. The essentials:
as §1

In data set [13] the test system is FLC clone 745. Kind of data set: Induction of cell cycle arrest in HMBA-stimulated mouse FLC clone 745 cells assessed as accumulation cells at G2/M phase at 10^-6 M after 48 hrs by PI staining based flow cytometric analysis (reference value: 6.67%). The class given is functional. The conditions noted are these: dose 1 10^-6M, at 1 µM. The essentials: as §1
The subject of data set [14] is FLC clone 745. Kind of data set: Induction of cell cycle arrest in HMBA-stimulated mouse FLC clone 745 cells assessed as accumulation cells at subG1 phase at 10^-6 M after 48 hrs by PI staining based flow cytometric analysis (reference value: 43.83%). The class given is functional. The conditions noted are these: dose 1 10^-6M, at 1 µM. The method, boiled down: as §1

The subject of data set [15] is FLC clone 745. Kind of data set: Induction of cell cycle arrest in HMBA-stimulated mouse FLC clone 745 cells assessed as accumulation cells at G2/M phase at 10^-6 M after 72 hrs by PI staining based flow cytometric analysis (reference value: 9.86%). The conditions noted are these: dose 1 10^-6M, at 1 µM. The class given is functional. The method, boiled down:
as §1

Data set [16] deals with FLC clone 745. Kind of data set: Induction of cell cycle arrest in HMBA-stimulated mouse FLC clone 745 cells assessed as accumulation cells at subG1 phase at 10^-6 M after 72 hrs by PI staining based flow cytometric analysis (reference value: 58.77%). The class given is functional. The conditions noted are these: dose 1 10^-6M, at 1 µM. The essentials: as §1
A further data set deals with K562. As to the kind of experiment: Induction of apoptosis in human K562 cells assessed as effect on caspase-3 mRNA expression level at 1 to 10 uM cells after 48 hrs by qPCR analysis. The class given is toxicity, cell-based. The conditions noted are these: k562, 48 h, dose 1-10 µM. The essentials: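 K562 cells at 10^5 cells/ml grown without compound (control) or with 10−6 M or 10−5 M compound for 48 h. Total RNA isolated, then checked by gel electrophoresis and spectrophotometry. Transcripts quantified by qPCR.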

`COc1cc2c(cc1OCCCN1CCCC1)N=C(N)C21CCC1`: the Activity with FLC clone 745 [1] is listed as 21%; in the data set with FLC clone 745 [3], 23.91%; in the data set with FLC clone 745 [4], 9.49%; with FLC clone 745 [5] it was 29.12%; with FLC clone 745 [6] it was 18.28%; in the data set with FLC clone 745 [7], 23.1%. For the same compound, the Activity in the data set with FLC clone 745 [8] stood at 39.53%; with FLC clone 745 [9] it was 12.13%; with FLC clone 745 [10], 6.93%; with FLC clone 745 [11] it was 55.4%; in the data set with FLC clone 745 [12] it was 11.73%; with FLC clone 745 [13] it was 5.67%. Further, the Activity in the data set with FLC clone 745 [14] is 50.9%; in the data set on FLC clone 745 [15], 6.21%; in the data set on FLC clone 745 [16], 62.86%; in the data set with K562, “Non-Toxic”. The inhibition result in the data set on FLC clone 745 [2] was “Active”.
